Data set [1] is described as follows: The absolute striatal uptake of the carbon-11 labeled compound at 60 min was determined in baboon. Format: ADME. To be noted: papio hamadryas, 1 h. Summed up:
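PET in one young adult female baboon (Papio anubis, 12.6 kg). Anaesthesia was ketamine (10 mg/kg), then isoflurane/nitrous oxide maintenance. The same animal was used for three experiments, at least two weeks apart.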

Data set [2] can be described thus: Peak plasma radioactivity for the carbon-11 labeled compound was determined at 0.5 min after injection in baboon; (Range = 0.08-0.11). Format: ADME, cell-free. To be noted: papio hamadryas.
Data set [3] in a line: Peak plasma radioactivity for the carbon-11 labeled compound was determined at 1.5 min after injection in baboon; (Range = 0.08-0.11). To be noted: papio hamadryas, 0.025 h. Format: ADME, cell-free.
The nature of data set [4]: The amount of unchanged tracer in baboon plasma was determined 1 min after injection of the carbon-11 labeled compound. Format: ADME, cell-free. The conditions noted are these: papio hamadryas, read-out: Unchanged tracer. Summed up: (§1)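 Arterial plasma was sampled at 1, 10, 30 and 60 min after tracer injection in the baboon. Unchanged [N-11C-methyl]-4-fluorodeprenyl was measured by HPLC on a C18 Spherisorb 5 ODS column (250 × 4.6 mm). Mobile phase was methanol–0.05 N ammonium formate (70–30%) at 1 mL/min, with UV at 254 nm. Results are given as percent unchanged tracer.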

Data set [5] in a line: The amount of unchanged tracer in baboon plasma was determined 30 min after injection of the carbon-11 labeled compound. To be noted: papio hamadryas, read-out: Unchanged tracer. Format: ADME, cell-free. Summed up: as §1
A short description of data set [6]: The amount of unchanged tracer in baboon plasma was determined 60 min after injection of the carbon-11 labeled compound. Format: ADME, cell-free. The conditions noted are these: papio hamadryas, read-out: Unchanged tracer. Summed up:
as §1

A short description of data set [7]: The amount of unchanged tracer in baboon plasma was determined 10 min after injection of the carbon-11 labeled compound. To be noted: papio hamadryas, read-out: Unchanged tracer. Format: ADME, cell-free. Summed up: as §1
Data set [8] deals with T1, Monoamine oxidase (Homo sapiens, UniProt P21397+P27338).
T1 sequence (P21397 whole entry): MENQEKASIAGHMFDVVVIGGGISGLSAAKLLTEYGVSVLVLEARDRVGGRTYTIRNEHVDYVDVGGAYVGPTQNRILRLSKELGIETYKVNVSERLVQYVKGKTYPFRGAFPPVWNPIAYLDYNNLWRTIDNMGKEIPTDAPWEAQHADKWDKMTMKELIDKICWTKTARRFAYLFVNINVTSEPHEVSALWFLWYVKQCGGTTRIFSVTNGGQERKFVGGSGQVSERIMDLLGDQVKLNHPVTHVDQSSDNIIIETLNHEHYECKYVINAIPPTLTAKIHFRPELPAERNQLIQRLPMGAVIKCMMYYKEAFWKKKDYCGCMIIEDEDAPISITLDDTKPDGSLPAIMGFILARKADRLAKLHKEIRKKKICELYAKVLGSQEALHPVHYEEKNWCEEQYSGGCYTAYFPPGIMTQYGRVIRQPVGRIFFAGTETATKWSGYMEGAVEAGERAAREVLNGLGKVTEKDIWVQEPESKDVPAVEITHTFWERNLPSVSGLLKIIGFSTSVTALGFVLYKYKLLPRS
T1 sequence (P27338 whole entry): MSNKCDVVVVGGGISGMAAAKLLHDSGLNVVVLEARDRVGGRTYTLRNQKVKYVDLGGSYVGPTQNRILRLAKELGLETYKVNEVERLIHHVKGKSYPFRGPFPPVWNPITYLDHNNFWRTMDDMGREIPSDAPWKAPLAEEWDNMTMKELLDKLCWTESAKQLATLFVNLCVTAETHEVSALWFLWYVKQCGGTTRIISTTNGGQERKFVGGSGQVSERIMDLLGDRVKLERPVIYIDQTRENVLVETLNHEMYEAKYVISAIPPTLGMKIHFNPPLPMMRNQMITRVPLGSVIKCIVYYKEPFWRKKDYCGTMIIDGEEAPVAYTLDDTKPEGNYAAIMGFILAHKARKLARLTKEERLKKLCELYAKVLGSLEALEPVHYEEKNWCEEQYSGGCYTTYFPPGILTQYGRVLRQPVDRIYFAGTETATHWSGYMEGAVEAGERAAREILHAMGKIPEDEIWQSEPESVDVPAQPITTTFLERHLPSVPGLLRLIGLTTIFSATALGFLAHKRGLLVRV
The experiment in a line: In vitro inhibitory activity against Monoamine oxidase in baboon brain was determined. Format: tissue-based, Papio hamadryas. The conditions noted are these: target entry is the homologue from another species.

This is an account of results in ChEMBL document CHEMBL1124851, “Synthesis of (R)-(-)- and (S)-(+)-4-fluorodeprenyl and (R)-(-)- and (S)-(+)-[N-11C-methyl]-4-fluorodeprenyl and positron emission tomography studies in baboon brain” (J Med Chem, 1990).

By IC50 is commonly meant the midpoint of a concentration-inhibition curve.

Turning to `C#CCN([11CH3])[C@H](C)Cc1ccc(F)cc1`, the “% injected dose/cm3” value in data set [1] turned out to be 0.053%. The figures for the “Peak radioactivity in blood” value in data set [2] and in data set [3] were 0.11 % injected dose cm**-3 and 0.01 % injected dose cm**-3, respectively. The remaining at 1 min in data set [4] was determined as 96%. Besides, the remaining at 0.5 h in data set [5] was 20%. Further, the remaining at 1 h in data set [6] was determined as 14%. For the same molecule, the remaining at 10 min in data set [7] amounted to 50%.

Regarding `C#CCN(C)[C@H](C)Cc1ccc(F)cc1`, the IC50 in data set [8] stood at 41.7 nM.

In the case of `C#CCN(C)[C@@H](C)Cc1ccc(F)cc1`, in data set [1], the “% injected dose/cm3” value amounted to 0.021%. For the same molecule, the “Peak radioactivity in blood” value is 0.11 % injected dose cm**-3 in data set [2] and 0.01 % injected dose cm**-3 in data set [3]. The remaining at 1 min in data set [4] stood at 98%. Moreover, the remaining at 0.5 h in data set [5] is 30%. In addition, the remaining at 1 h in data set [6] stood at 22%. Besides, in data set [7], the remaining at 10 min was determined as 61%.

Consider `C#CCN(C)C(C)Cc1ccc(F)cc1` (stereo not drawn), for which the Uptake in data set [1] was 0.041 % injected dose cm**-3. Further, the entries for the “Peak radioactivity in blood” value in data set [2] and in data set [3] were 0.11 % injected dose cm**-3 and 0.01 % injected dose cm**-3, respectively. For the same molecule, in data set [4], the remaining at 1 min turned out to be 96%. For the same molecule, the remaining at 0.5 h in data set [5] came out at 16%. The remaining at 1 h in data set [6] was 15%. The remaining at 10 min in data set [7] stood at 43%.

In the case of `C#CCN(C)[C@H](C)Cc1ccccc1` [SELEGILINE], the Uptake in data set [1] stood at 0.057%.
